Measurements taken from ChEMBL document CHEMBL4613315, “Design of First-in-Class Dual EZH2/HDAC Inhibitor: Biochemical Activity and Biological Evaluation in Cancer Cells” (ACS Med Chem Lett, 2020).

Tests used:
[1] = Induction of apoptosis in human RH4 cells assessed as early apoptotic cells at 28 uM incubated for 72 hrs by annexin V-FITC staining based flow cytometry (reference value: 10.8 %); format: functional
[2] = target: T1, Histone-lysine N-methyltransferase EZH2 (Homo sapiens, UniProt Q15910); assay: Inhibition of human EZH2 using core histone as substrate incubated for 1 hr by fluorescence based assay
Target sequence in this assay (Q15910 whole entry): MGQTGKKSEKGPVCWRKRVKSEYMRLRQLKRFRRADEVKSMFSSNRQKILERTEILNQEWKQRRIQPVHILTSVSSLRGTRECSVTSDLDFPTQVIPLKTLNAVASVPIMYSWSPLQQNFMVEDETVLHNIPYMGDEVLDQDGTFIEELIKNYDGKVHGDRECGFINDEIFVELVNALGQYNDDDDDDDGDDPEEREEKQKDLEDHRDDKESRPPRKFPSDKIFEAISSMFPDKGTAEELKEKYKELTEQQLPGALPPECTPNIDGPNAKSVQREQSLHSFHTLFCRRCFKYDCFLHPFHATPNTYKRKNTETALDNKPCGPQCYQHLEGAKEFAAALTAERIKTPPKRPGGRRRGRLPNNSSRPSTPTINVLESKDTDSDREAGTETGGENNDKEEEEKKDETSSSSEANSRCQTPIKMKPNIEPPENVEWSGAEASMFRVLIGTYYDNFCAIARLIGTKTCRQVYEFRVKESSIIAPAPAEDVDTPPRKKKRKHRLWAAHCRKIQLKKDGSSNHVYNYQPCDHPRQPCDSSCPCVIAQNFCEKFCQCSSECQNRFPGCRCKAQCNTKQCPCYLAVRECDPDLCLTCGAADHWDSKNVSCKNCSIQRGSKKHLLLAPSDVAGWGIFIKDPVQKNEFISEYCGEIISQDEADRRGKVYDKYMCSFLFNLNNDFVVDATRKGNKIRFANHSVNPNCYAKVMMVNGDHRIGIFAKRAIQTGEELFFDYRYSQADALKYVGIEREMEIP

[3] = Induction of apoptosis in human RH4 cells assessed as viable cells at 28 uM incubated for 72 hrs by annexin V-FITC staining based flow cytometry (reference value: 86.6 %); format: functional; details: Rh4, 72 h, read-out: Activity
U-937 [4] = assay: Induction of apoptosis in human U937 cells assessed as viable cells at 25 uM incubated for 72 hrs by annexin V-FITC staining based flow cytometry (reference value: 95.4 %); format: functional; details: U-937, 72 h, read-out: Activity
[5] = Induction of apoptosis in human RH4 cells assessed as viable cells at 14 uM incubated for 72 hrs by annexin V-FITC staining based flow cytometry (reference value: 86.6 %); format: functional; details: Rh4, 72 h, read-out: Activity
[6] = Cell cycle arrest in human RH4 cells assessed as G0/G1 accumulation at 14 uM incubated for 72 hrs by propidium iodide staining based flow cytometry (reference value: 46.2 %); format: functional
Histone deacetylase 1 = Histone deacetylase 1 (Homo sapiens, UniProt Q13547); assay: Inhibition of human recombinant HDAC1 using AMC-K(Ac)GL as substrate by fluorescence based assay
U-937 [7] = assay: Induction of apoptosis in human U937 cells assessed as late apoptotic cells at 10 uM incubated for 72 hrs by annexin V-FITC staining based flow cytometry (reference value: 0.7 %); format: functional
Histone deacetylase 4 = Histone deacetylase 4 (Homo sapiens, UniProt P56524); assay: Inhibition of human recombinant HDAC4 using AMC-K(TFA)GL as substrate by fluorescence based assay
U-937 [8] = assay: Induction of apoptosis in human U937 cells assessed as early apoptotic cells at 25 uM incubated for 72 hrs by annexin V-FITC staining based flow cytometry (reference value: 3.4 %); format: functional
[9] = Cell cycle arrest in human RH4 cells assessed as subG1 accumulation at 14 uM incubated for 72 hrs by propidium iodide staining based flow cytometry (reference value: 1.9 %); format: functional
[10] = Cell cycle arrest in human RH4 cells assessed as G2/M accumulation at 28 uM incubated for 72 hrs by propidium iodide staining based flow cytometry (reference value: 18.9 %); format: functional
[11] = Cytotoxicity against human RH4 cells assessed as reduction in cell viability at 50 uM in presence of vorinostat incubated for 72 hrs by CellTiter-Glo Luminescent cell viability assay relative to control; format: functional; details: Rh4, 72 h
Method in brief: (§1)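 Viability after 72 h of single-agent or combined treatment with the HDAC inhibitor (0.05–0.25 μM) and the EZH2 inhibitor. EZH2 inhibitor range: U937 5–25 μM; RH4 10–50 μM. Synergy was assessed by combination index and isobologram analysis.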

[12] = target: T1, Histone-lysine N-methyltransferase EZH2; assay: Inhibition of EZH2 in human RH4 cells assessed as H3K27me3 level at 50 uM in presence of vorinostat incubated for 72 hrs by Western blot analysis (reference value: 1); format: cell-based
Method in brief: (§2)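 RH4 cells co-treated with EZH2 inhibitor at 50 μM plus HDAC inhibitor at 0.15 μM; Western blot after 72 or 96 h for H3K27me3 or acetyl-tubulin, vinculin loading control; densitometry normalized to loading control then DMSO vehicle.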
Target sequence in this assay (Q15910 whole entry, looked up): as the sequence (Q15910 whole entry) above

U-937 [13] = assay: Cytotoxicity against human U937 cells assessed as reduction in cell viability at 25 uM incubated for 72 hrs by CellTiter-Glo Luminescent cell viability assay relative to control; format: functional; details: U-937, 72 h; method in brief: as §1
U-937 [14] = assay: Cytotoxicity against human U937 cells assessed as combinational index measured at fraction affected value of 0.68 in presence of vorinostat at 10 uM incubated for 72 hrs by CellTiter-Glo Luminescent cell viability assay; format: functional; method in brief: as §1
[15] = target: T2, Protein deacetylase HDAC6 (Homo sapiens) (UniProt Q9UBN7); assay: Inhibition of HDAC6 in human RH4 cells assessed as acetylated alpha-tubulin level at 50 uM in presence of vorinostat incubated for 72 hrs by Western blot analysis (reference value: 1); format: cell-based; method in brief: as §2
T2 sequence (whole entry): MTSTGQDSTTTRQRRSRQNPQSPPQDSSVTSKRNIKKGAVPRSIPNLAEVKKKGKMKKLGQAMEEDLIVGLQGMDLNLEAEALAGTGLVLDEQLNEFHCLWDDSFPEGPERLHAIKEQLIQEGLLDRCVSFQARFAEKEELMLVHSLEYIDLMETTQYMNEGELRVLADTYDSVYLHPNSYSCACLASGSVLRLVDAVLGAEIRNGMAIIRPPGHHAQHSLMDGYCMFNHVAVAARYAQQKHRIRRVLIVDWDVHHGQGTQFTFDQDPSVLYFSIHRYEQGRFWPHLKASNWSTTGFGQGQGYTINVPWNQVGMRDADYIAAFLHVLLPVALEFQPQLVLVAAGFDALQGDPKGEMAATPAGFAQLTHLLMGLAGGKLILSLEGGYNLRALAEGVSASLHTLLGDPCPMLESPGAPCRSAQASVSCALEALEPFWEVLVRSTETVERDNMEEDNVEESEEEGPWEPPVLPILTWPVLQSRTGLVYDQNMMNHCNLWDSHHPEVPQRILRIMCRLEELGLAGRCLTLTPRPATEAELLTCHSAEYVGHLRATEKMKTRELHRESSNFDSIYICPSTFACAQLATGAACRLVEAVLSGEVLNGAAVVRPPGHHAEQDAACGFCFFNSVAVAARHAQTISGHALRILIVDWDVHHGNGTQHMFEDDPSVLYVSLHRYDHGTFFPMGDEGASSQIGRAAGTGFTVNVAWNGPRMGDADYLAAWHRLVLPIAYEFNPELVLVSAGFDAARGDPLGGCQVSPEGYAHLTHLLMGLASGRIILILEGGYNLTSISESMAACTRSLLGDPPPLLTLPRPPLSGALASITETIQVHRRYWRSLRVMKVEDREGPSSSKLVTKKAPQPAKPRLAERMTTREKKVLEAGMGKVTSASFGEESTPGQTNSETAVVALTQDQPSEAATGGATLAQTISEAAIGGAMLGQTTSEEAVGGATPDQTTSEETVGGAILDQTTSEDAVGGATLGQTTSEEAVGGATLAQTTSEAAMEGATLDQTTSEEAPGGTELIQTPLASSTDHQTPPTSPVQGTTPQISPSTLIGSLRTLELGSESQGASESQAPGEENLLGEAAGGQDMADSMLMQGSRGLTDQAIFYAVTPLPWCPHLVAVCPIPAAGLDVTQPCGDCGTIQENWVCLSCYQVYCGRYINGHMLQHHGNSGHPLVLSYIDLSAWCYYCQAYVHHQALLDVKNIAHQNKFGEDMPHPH

U-937 [16] = assay: Cytotoxicity against human U937 cells assessed as combinational index measured at fraction affected value of 0.05 in presence of vorinostat at 1 uM incubated for 72 hrs by CellTiter-Glo Luminescent cell viability assay; format: functional

Histone deacetylase 4, sequence (P56524 whole entry): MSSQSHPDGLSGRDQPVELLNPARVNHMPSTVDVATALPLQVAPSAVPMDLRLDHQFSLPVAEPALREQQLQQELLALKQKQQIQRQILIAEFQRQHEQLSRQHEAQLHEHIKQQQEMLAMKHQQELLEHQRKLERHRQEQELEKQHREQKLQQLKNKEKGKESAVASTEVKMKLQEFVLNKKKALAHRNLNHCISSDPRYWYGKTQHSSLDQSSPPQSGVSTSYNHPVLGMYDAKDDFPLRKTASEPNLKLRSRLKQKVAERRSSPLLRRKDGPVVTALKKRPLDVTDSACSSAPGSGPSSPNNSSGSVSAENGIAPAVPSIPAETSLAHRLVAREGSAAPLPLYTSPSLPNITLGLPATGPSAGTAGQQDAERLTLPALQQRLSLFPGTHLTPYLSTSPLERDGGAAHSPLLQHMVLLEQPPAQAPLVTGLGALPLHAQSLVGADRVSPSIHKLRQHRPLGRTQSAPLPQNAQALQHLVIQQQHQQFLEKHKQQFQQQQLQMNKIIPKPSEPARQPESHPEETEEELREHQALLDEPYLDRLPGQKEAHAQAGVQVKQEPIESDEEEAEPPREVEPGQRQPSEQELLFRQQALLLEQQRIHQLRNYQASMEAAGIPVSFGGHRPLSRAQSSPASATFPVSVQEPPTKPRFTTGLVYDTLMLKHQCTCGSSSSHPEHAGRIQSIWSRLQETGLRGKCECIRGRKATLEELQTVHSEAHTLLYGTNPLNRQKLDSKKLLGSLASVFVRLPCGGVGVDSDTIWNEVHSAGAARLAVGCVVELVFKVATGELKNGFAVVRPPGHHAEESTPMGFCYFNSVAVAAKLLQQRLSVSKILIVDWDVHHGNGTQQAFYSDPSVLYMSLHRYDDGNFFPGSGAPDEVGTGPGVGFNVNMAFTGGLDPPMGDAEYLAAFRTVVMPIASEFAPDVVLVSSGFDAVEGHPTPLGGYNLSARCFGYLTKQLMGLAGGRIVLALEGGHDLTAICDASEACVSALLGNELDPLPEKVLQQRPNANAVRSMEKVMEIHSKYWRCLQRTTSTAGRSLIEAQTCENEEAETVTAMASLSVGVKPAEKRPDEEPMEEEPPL
Histone deacetylase 1, sequence (Q13547 whole entry): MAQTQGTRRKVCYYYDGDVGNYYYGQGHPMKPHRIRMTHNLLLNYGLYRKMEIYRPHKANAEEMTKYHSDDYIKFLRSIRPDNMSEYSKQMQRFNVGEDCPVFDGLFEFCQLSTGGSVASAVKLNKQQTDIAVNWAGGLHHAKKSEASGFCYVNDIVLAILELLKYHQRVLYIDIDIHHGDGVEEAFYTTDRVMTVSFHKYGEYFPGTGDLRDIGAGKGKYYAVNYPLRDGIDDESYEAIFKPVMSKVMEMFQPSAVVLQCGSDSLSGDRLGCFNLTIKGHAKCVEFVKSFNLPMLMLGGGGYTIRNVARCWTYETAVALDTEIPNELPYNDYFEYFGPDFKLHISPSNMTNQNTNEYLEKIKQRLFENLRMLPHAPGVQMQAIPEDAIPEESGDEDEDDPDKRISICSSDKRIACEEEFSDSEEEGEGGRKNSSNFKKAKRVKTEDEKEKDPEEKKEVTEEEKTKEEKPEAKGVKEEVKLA

`Cc1cc(C)c(CNC(=O)c2cc(C)n(-c3cccc(NC(=O)CCCCCCC(=O)NO)c3)c2C)c(=O)[nH]1` gave an Activity [1] of 26.5%, an IC50 [2] of 7.37 µM and a viability at 28 µM [3] of 68.7%. For the same molecule, the viability at 25 µM (U-937 [4]) was 75%, the viability at 14 µM [5] was 82.5% and the Activity [6] was 47.2%. The IC50 (Histone deacetylase 1) was 0.43 µM, the Activity (U-937 [7]) was 0.7% and the IC50 (Histone deacetylase 4) was 36.8 µM. The Activity (U-937 [8]) was 23.3%, the Activity [9] was 3.8% and the Activity [10] was 6.4%.
`Cc1cc(C)c(CNC(=O)c2cc(C)n(-c3ccccc3)c2C)c(=O)[nH]1` showed an inhibition at 50 µM [11] of over 60%, an IC50 [2] of 5.78 µM and a fold change (FC) [12] of 0.02. The inhibition at 25 µM (U-937 [13]) was 25%, the CI (U-937 [14]) was 0.14 and the fold change (FC) [15] was 2.4. For the same molecule, the CI (U-937 [16]) was 3.34.
